The record followed here is ChEMBL document CHEMBL2311408, “Inhibition of norovirus 3CL protease by bisulfite adducts of transition state inhibitors” (Bioorg Med Chem Lett, 2013).

One data set relates to Norovirus. Nature of the data set: Antiviral activity against Norovirus infected in human HG23 cells. The format is functional. Particulars: read-out: ED50 (the source's name). In short, it runs like this:
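Norovirus replicon-bearing cells, with inhibition of viral replication reported as ED50 in μM.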

A short description of data set [1]: Cytotoxicity against human HG23 cells up to 320 uM. The format is cell-based.
A short description of data set [2]: Inhibition of Norovirus recombinant 3CL protease using Edans-EPDFHLQGPEDLAK-Dabcyl as substrate for 30 mins by fluorometry.
A short description of data set [3]: Aqueous stability of the compound in DMSO/water after 24 hrs by Mass spectrometry. The format is physicochemical. In short, it runs like this: (§1)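 The bisulfite adduct was placed in water. The species present (intact bisulfite adduct or hydrated aldehyde) were examined after 5 min of exposure and again after 24 h.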
Data set [4] can be described thus: Stability of the compound in buffer solution at pH 7.4 assessed as formation of aldehyde form of compound within 1 hr. The format is physicochemical. Particulars: pH 7.4, 1 h. Summed up:
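The bisulfite adduct was placed in buffer solution at pH 7.4. Over about one hour, it was followed for dissociation to the free aldehyde and for hydration of that aldehyde.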

The nature of data set [5]: Aqueous stability of the compound assessed as compound hydration in DMSO/water after 5 mins by Mass spectrometry. The format is physicochemical. Summed up: as §1

In the case of `CC(C)C[C@H](NC(=O)OCc1cccc(F)c1)C(=O)N[C@@H](CC1CCNC1=O)C(O)S(=O)(=O)[O-].[Na+]` (stereo partly specified), the EC50 in the data set on Norovirus amounted to 200 nM. Moreover, in data set [1], the Activity result is given as “Non-toxic”.
For `CCOC(=O)N[C@@H](C)C(=O)N[C@@H](CC1CCNC1=O)C(O)(C(=O)NC1CC1)S(=O)(=O)[O-].[Na+]` (stereo partly specified), in data set [2], the IC50 is 5300 nM. The EC50 in the data set on Norovirus worked out at 800 nM. In addition, the Activity result in data set [1] is given as “Non-toxic”.
Consider `CC(C)C[C@H](NC(=O)OCc1ccccc1)C(=O)N[C@@H](CC1CCNC1=O)C(O)S(=O)(=O)[O-].[Na+]` (stereo partly specified), for which the Stability entry in data set [3] and in data set [4] was “Stable” each time. Besides, the EC50 with Norovirus turned out to be 300 nM. Also, the Activity entry in data set [1] was “Non-toxic”.
As to `CC(C)C[C@H](NC(=O)OCc1cccc(F)c1)C(=O)N[C@H](C=O)CC1CCNC1=O` (stereo partly specified), the IC50 in data set [2] turned out to be 700 nM. Further, the EC50 with Norovirus amounted to 300 nM. Besides, in data set [1], the Activity entry is given as “Non-toxic”.
With `CC(C)C[C@H](NC(=O)OCCC1CCCCC1)C(=O)N[C@@H](CC1CCNC1=O)C(O)S(=O)(=O)[O-].[Na+]` (stereo partly specified), the EC50 in the data set on Norovirus was determined as 300 nM. Further, in data set [1], the Activity entry is “Toxic”.
As to `CCC[C@H](NC(=O)OCc1ccccc1)C(=O)N[C@@H](CC1CCNC1=O)C(O)S(=O)(=O)[O-].[Na+]` (stereo partly specified), the EC50 in the data set with Norovirus came out at 1500 nM. The Activity entry in data set [1] is on record as “Non-toxic”.
Taken in the same sequence, the figures for `O=C(N[C@@H](Cc1ccccc1)C(=O)N[C@@H](CC1CCNC1=O)C(O)S(=O)(=O)[O-])OCc1ccccc1.[Na+]` (stereo partly specified) were 1100 nM and “Non-toxic”.
`CC(C)C[C@H](NC(=O)OCCC1CCCCC1)C(=O)N[C@H](C=O)CC1CCNC1=O` (stereo partly specified): the half-inhibitory concentration (IC50) in data set [2] was found to be 600 nM. For the same compound, the EC50 with Norovirus turned out to be 300 nM. Moreover, the Activity entry in data set [1] was “Toxic”.
The matching figures for `O=C[C@H](CC1CCNC1=O)NC(=O)[C@H](Cc1ccccc1)NC(=O)OCc1ccccc1` (stereo partly specified): 5100 nM, 1800 nM and “Non-toxic”.
Taken in the same sequence, the figures for `CCC[C@H](NC(=O)OCc1ccccc1)C(=O)N[C@H](C=O)CC1CCNC1=O` (stereo partly specified) were 6100 nM, 2300 nM and “Non-toxic”.
With `CCCC[C@H](NC(=O)OCc1ccccc1)C(=O)N[C@@H](CC1CCNC1=O)C(O)S(=O)(=O)[O-].[Na+]` (stereo partly specified), the EC50 in the data set with Norovirus amounted to 1300 nM. Besides, in data set [1], the Activity entry is reported as “Non-toxic”.
Taken in the same sequence, the figures for `CC(C)C[C@H](NC(=O)OCc1ccc(F)cc1)C(=O)N[C@@H](CC1CCNC1=O)C(O)S(=O)(=O)[O-].[Na+]` (stereo partly specified) were 400 nM and “Non-toxic”.
Turning to `CCCC[C@H](NC(=O)OCc1ccccc1)C(=O)N[C@H](C=O)CC1CCNC1=O` (stereo partly specified), in data set [2], the IC50 came to 4500 nM. Besides, in the data set on Norovirus, the EC50 was 1200 nM. In data set [1], the Activity entry was “Non-toxic”.
The matching figures for `CC(C)C[C@H](NC(=O)OCc1ccc(F)cc1)C(=O)N[C@H](C=O)CC1CCNC1=O` (stereo partly specified): 1800 nM, 500 nM and “Non-toxic”.
With `CC(C)C[C@H](NC(=O)OCc1ccccc1)C(=O)N[C@H](C=O)CC1CCNC1=O` (stereo partly specified), in data set [2], the IC50 was determined as 600 nM. The EC50 with Norovirus stood at 200 nM. Further, the Activity result in data set [1] was “Non-toxic”. Further, in data set [5], the Stability result was “Unstable”.
For `CC(C)C[C@H](NC(=O)OCCc1ccccc1)C(=O)N[C@@H](CC1CCNC1=O)C(O)S(=O)(=O)[O-].[Na+]` (stereo partly specified), the EC50 in the data set on Norovirus was determined as 1000 nM. Besides, the Activity result in data set [1] was “Non-toxic”.
As for `O=C[C@H](CC1CCNC1=O)NC(=O)[C@H](CC1CCCCC1)NC(=O)OCc1ccccc1` (stereo partly specified), the half-maximal inhibitory concentration (IC50) in data set [2] came to 500 nM. Moreover, in the data set with Norovirus, the EC50 was 50 nM. Besides, the Activity result in data set [1] was “Non-toxic”.
As for `O=C(N[C@@H](CC1CCCCC1)C(=O)N[C@@H](CC1CCNC1=O)C(O)S(=O)(=O)[O-])OCc1ccccc1.[Na+]` (stereo partly specified), in the data set on Norovirus, the EC50 turned out to be 60 nM. In addition, the Activity entry in data set [1] is listed as “Non-toxic”.
As for `CC(C)C[C@H](NC(=O)OCCc1ccccc1)C(=O)N[C@H](C=O)CC1CCNC1=O` (stereo partly specified), the half-maximal inhibitory concentration (IC50) in data set [2] turned out to be 1900 nM. In the data set on Norovirus, the EC50 amounted to 1100 nM. Moreover, the Activity result in data set [1] is “Non-toxic”.

The IC50 is the concentration at which inhibition is half-maximal.
